We go through six compounds from publication PMC4081462 (Molecular diversity, 2014).

For data set [1], the system named is bovine brain tubulin. As to the kind of experiment: Inhibition of tubulin assembly. It is filed as biochemical. Particulars: for IC50: read-out: Inhibition of tubulin assembly IC50 ± SD, 10 µM bovine brain tubulin, 0.4 mM GTP, 30 °C, 20 min. In a few lines: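 10 µM bovine brain tubulin in glutamate buffer was preincubated with varying test compound concentrations at 30 °C, then chilled to 0 °C. 0.4 mM GTP was added and the mixture rewarmed to 30 °C in a recording spectrophotometer. Assembly was followed as turbidity at 350 nm. IC50 is the concentration cutting assembly extent by 50% after 20 min.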

In data set [2] the test system is tubulin. As to the kind of experiment: Inhibition of [3H]vinblastine binding to tubulin. To be noted: for Inhibition of binding of [3H]vinblastine, % inhibition ± SD: 10 µM tubulin, 10 µM radiolabeled ligand. The arrangement: species or system bovine. The essentials: (§1)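 Radioligand binding in 0.1 M MES (pH 6.9) with 0.5 mM MgCl2, 10 µM tubulin (1.0 mg/mL), 10 µM radiolabeled ligand and inhibitors at different concentrations. Ligands were mixed before tubulin was added, then incubated 15 min at around 20 °C. Duplicate aliquots were run through Sephadex G-50 superfine syringe columns equilibrated in 0.1 M MES-0.5 mM MgCl2 (pH 6.9). At least two experiments per condition.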

For data set [3], the system named is tubulin. As to the kind of experiment: Inhibition of [3H]dolastatin 10 binding to tubulin. The arrangement: species or system bovine. To be noted: for Inhibition of binding of [3H]dolastatin 10, % inhibition ± SD: 10 µM tubulin, 10 µM radiolabeled ligand. In a few lines:
as §1

Data set [4] concerns tubulin. Description: Inhibition of [3H]halichondrin B binding to tubulin. Set-up: species or system bovine. Particulars: for Inhibition of binding of [3H]halichondrin B, % inhibition ± SD: 10 µM tubulin, 10 µM radiolabeled ligand. The essentials:
as §1

Data set [5] relates to HeLa. As to the kind of experiment: Antiproliferative assay. The class given is cell-based. To be noted: Homo sapiens, 72 h, read-out: In vitro cytotoxic activity IC50, HeLa.
Data set [6] has as its system HT29. As to the kind of experiment: Antiproliferative assay. The class given is cell-based. To be noted: Homo sapiens, HT-29, 72 h, read-out: In vitro cytotoxic activity IC50, HT29.
Data set [7] relates to SEM cells. Description: Antiproliferative assay. The class given is cell-based. To be noted: Homo sapiens, B-cell, 72 h, read-out: In vitro cytotoxic activity IC50, SEM. The essentials: (§2)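 Cells from ATCC. Jurkat and SEM were grown in RPMI-1640, and HeLa and HT-29 in DMEM, each with 115 units/mL penicillin G, 115 µg/mL streptomycin and 10% FBS. 8 × 10³ cells/well were seeded 18 h ahead (37 °C, 5% CO2). The medium was then replaced with test compound at several concentrations (10 mM DMSO stock) for 72 h at 37 °C. MTT read-out was at 560 nm; IC50 is 50% proliferation inhibition.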

In data set [8] the test system is Jurkat. As to the kind of experiment: Antiproliferative assay. The class given is cell-based. Particulars: Homo sapiens, 72 h, read-out: In vitro cytotoxic activity IC50, Jurkat. In a few lines:
as §2

Data set [9] deals with HeLa, HT29, SEM, and Jurkat tumor cells. As to the kind of experiment: Cytotoxicity on tumor cell panel. It is filed as cell-based, human. In a few lines:
as §2

Counter-ions that a name gives are not always drawn.

Regarding `CN[C@H](C(=O)N[C@H](C(=O)N(C)[C@H](/C=C(\C)C(=O)O)C(C)C)C(C)(C)C)C(C)(C)c1cn(C)c2ccccc12` [Compound 1, hemiasterlin], the “Inhibition of tubulin assembly (in words)” value in data set [1] is reported as “active”. Besides, the half-maximal inhibitory concentration (IC50) in [1] was found to be 1300 ± 50 nM. Moreover, the “Inhibition of the binding of [3H]vinblastine (in words)” value in data set [2] is listed as “active”. Besides, the “Inhibition of binding of [3H]vinblastine, % inhibition ± SD” value is 14 ± 4% in data set [2] (inhibitor 5 µM) and 66 ± 4% in [2] (inhibitor 20 µM). The “Inhibition of the binding of [3H]dolastatin 10 (in words)” value in data set [3] was “active”. Further, the “Inhibition of binding of [3H]dolastatin 10, % inhibition ± SD” value in data set [3] (inhibitor 5 µM) came out at 19 ± 7%; in data set [3] (inhibitor 20 µM), 89 ± 1%. Further, in [4], the “Inhibition of the binding of [3H]halichondrin B (in words)” value is “active”. Moreover, the “Inhibition of binding of [3H]halichondrin B, % inhibition ± SD” value in [4] (inhibitor 5 µM) worked out at 38 ± 4%; in [4] (inhibitor 20 µM) it was 92 ± 2%.
Regarding `CN[C@H](C(=O)N[C@H](C(=O)N(C)[C@H](/C=C(\C)C(=O)O)C(C)C)C(C)(C)C)C(C)(C)c1ccccc1` [Compound 2, taltobulin], the IC50 in data set [5] stood at 0.2 ± 0.1 nM; in data set [6] it was 0.3 ± 0.1 nM; in data set [7], 0.1 ± 0.05 nM; in data set [8] it was 0.2 ± 0.5 nM; in [1], 1200 ± 10 nM. In addition, in data set [1], the “Inhibition of tubulin assembly (in words)” value was “active”. Moreover, the “Inhibition of the binding of [3H]vinblastine (in words)” value in data set [2] was “active”. In addition, the “Inhibition of binding of [3H]vinblastine, % inhibition ± SD” value came to 29 ± 9% in data set [2] (inhibitor 5 µM) and 60 ± 2% in data set [2] (inhibitor 20 µM). In addition, the “Inhibition of the binding of [3H]dolastatin 10 (in words)” value in data set [3] is given as “active”. Moreover, the “Inhibition of binding of [3H]dolastatin 10, % inhibition ± SD” value in [3] (inhibitor 5 µM) turned out to be 0 ± 0%; in data set [3] (inhibitor 20 µM), 30 ± 1%. In [4], the “Inhibition of the binding of [3H]halichondrin B (in words)” value is given as “active”. Further, the “Inhibition of binding of [3H]halichondrin B, % inhibition ± SD” value in data set [4] (inhibitor 5 µM) came to 38 ± 6%; in [4] (inhibitor 20 µM), 63 ± 1%. For the same compound, the “Cytotoxic activity (in words)” value in data set [9] was “nanomolar IC50 values”.
As to `CN[C@H](C(=O)N[C@H](C(=O)N(C)c1cccc(C(=O)O)c1)C(C)C)C(C)(C)c1ccccc1.O=C(O)C(F)(F)F` [Compound 3, 3-((S)-N,3 Dimethyl-2-((S)-3-methyl-2-(methylamino)-3-phenylbutanamido)butanamido) benzoic acid trifluoroacetate], the half-maximal inhibitory concentration (IC50) in data set [5] was 4700 ± 500 nM; in data set [6], 1900 ± 500 nM; in data set [7] it was more than 10000 nM; in [8], 150 ± 20 nM; in data set [1], more than 20000 nM. Further, the “Inhibition of binding of [3H]vinblastine, % inhibition ± SD” value in data set [2] (inhibitor 20 µM) is recorded as 2 ± 1%. In data set [3] (inhibitor 20 µM), the “Inhibition of binding of [3H]dolastatin 10, % inhibition ± SD” value came to 7 ± 3%. Besides, in data set [4] (inhibitor 20 µM), the “Inhibition of binding of [3H]halichondrin B, % inhibition ± SD” value came to 0 ± 0%.
Consider `CN[C@H](C(=O)N[C@H](C(=O)N(C)c1cc(C(=O)O)ccc1C)C(C)C)C(C)(C)c1ccccc1.O=C(O)C(F)(F)F` [Compound 4, 3-((S)-N,3-Dimethyl-2-((S)-3-methyl-2-(methylamino)-3-phenylbutanamido)butanamido)-4-methylbenzoic acid trifluoroacetate], for which the 50% inhibitory concentration (IC50) in data set [5] was 5300 ± 600 nM; in data set [6], 2700 ± 200 nM; in data set [7], more than 10000 nM; in data set [8], 290 ± 50 nM; in [1], more than 20000 nM. For the same compound, the “Inhibition of binding of [3H]vinblastine, % inhibition ± SD” value in [2] (inhibitor 20 µM) turned out to be 9 ± 1%. For the same compound, the “Inhibition of binding of [3H]dolastatin 10, % inhibition ± SD” value in [3] (inhibitor 20 µM) was 0 ± 0%. For the same compound, in data set [4] (inhibitor 20 µM), the “Inhibition of binding of [3H]halichondrin B, % inhibition ± SD” value is 3 ± 1%.
With `CN[C@H](C(=O)N[C@H](C(=O)N(C)c1cc(C(=O)O)ccc1OC)C(C)C)C(C)(C)c1ccccc1.O=C(O)C(F)(F)F` [Compound 5, 3-((S)-N,3-Dimethyl-2-((S)-3-methyl-2-(methylamino)-3-phenylbutanamido)butanamido)-4-methoxybenzoic acid trifluoroacetate], the IC50 in data set [5] is more than 10000 nM; in data set [6], more than 10000 nM; in data set [7] it was more than 10000 nM; in [8], more than 10000 nM; in [1] it was more than 20000 nM. Further, in data set [2] (inhibitor 20 µM), the “Inhibition of binding of [3H]vinblastine, % inhibition ± SD” value turned out to be 0 ± 0%. In addition, the “Inhibition of binding of [3H]dolastatin 10, % inhibition ± SD” value in data set [3] (inhibitor 20 µM) is 8 ± 2%. Moreover, the “Inhibition of binding of [3H]halichondrin B, % inhibition ± SD” value in [4] (inhibitor 20 µM) is given as 0 ± 0%.
On to `CN[C@H](C(=O)N[C@H](C(=O)N(C)[C@H](c1nc(C(=O)O)co1)C(C)C)C(C)C)C(C)(C)c1ccccc1` [Compound 8, 2-((S)-1-((S)-N,3-Dimethyl-2-((S)-3-methyl-2-(methylamino)-3-phenylbutanamido)butanamido)-2-methylpropyl)oxazole-4-carboxylic acid trifluoroacetate], for which the half-inhibitory concentration (IC50) in data set [5], in data set [6], in data set [7] and in [8] was more than 10000 nM each time.
